Source: PubChem BioAssay (several laboratories)
Only some compounds are listed: those with a hit (about 4.1% of all), similar ones and a draw of the others.
KCNQ1 block = inhibitors of human KCNQ1 channel, primary screen, cell-based, thallium flux, high-throughput | Potassium voltage-gated channel subfamily KQT member 1 (Homo sapiens), P51787 | CHO-K1 KCNQ1, FluxOR thallium flux fluorescence; hits give high values | B-score at 10 µM | 310,000 compounds, 1.3% hits | AID 2642, 2010;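 active means compounds whose thallium flux B-score, printed positive for inhibition, exceeds three library SD while starting fluorescence stays within three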;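 further: channel opened by potassium depolarization with thallium stimulus after 20 min compound exposure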
KCNQ1 pot = potentiators or activators of KCNQ1 channel, primary screen, cell-based, thallium flux, high-throughput; Potassium voltage-gated channel subfamily KQT member 1 (Homo sapiens), P51787; CHO-K1 KCNQ1, thallium flux FluxOR fluorescence; hits give high values; B-score at 10 µM; 310,000 compounds, 0.35% hits; AID 2648, 2010;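 active means fluorescence ratio B-score, a plate-corrected score, at least three library SD, with initial intensity B-score within 5 SD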
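Assay system: CHO-K1 cells stably expressing KCNQ1; Medium: assay buffer with matched DMSO; Also added: K+/Tl+ depolarizing stimulus; Dosing: single dose; Timing: dye 90 min, compound 20 min, room temperature; Measured by: kinetic FluxOR thallium fluorescence, 10-s 1-Hz baseline, 110-s post-stimulus read; Read-out: peak-minus-minimum fluorescence over initial fluorescence, negative-control normalized, B-scored.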
hERG protect = hERG rescue from dofetilide block, primary screen, cell-based, CHO-hERG, FluxOR thallium flux, dofetilide IC70. Voltage-gated inwardly rectifying potassium channel KCNH2 (Homo sapiens), Q12809. dofetilide IC70 present. activation (rescue from dofetilide block), less the hit threshold, % at 10 µM. 310,000 compounds, 0.51% hits;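 active means activation above the mean of controls blocked by dofetilide plus 5 SD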;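 further: thallium influx through hERG after potassium depolarization seen as dye fluorescence rise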
KCNK9 block = KCNK9 potassium channel inhibitors, primary screen, HEK293 cells, thallium flux. Potassium channel subfamily K member 9 (Homo sapiens), Q9NPC2. B-score at 10 µM. FluxOR thallium flux fluorescence; hits give low values. 310,000 compounds, 1.2% hits;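 active means ratio B-score over 3 SD below the library mean, with starting fluorescence within 5 SD of its mean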;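 further: negative B-score means less thallium flux so channel inhibition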
Cl transport mod = KCC2 cotransporter modulators, thallium flux, primary screen, cell-based, HEK293 KCC2, FluoZin-2 fluorescence, MLSMR; Solute carrier family 12 member 5 (Homo sapiens), Q9H2X9; KCC2 cells, thallium flux FluoZin-2 fluorescence; B-score of Tl+ flux slope (higher = more flux/activation; lower = inhibition) at 10 µM; 190,000 compounds, 2.2% hits;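 active means thallium flux slope and its plate-corrected score both differing from the plate sample mean at a set confidence after two filtering rounds, in either direction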;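 further: slope of fluorescence scaled to starting intensity during 10 to 20 s after thallium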
KCNK3 block = human KCNK3 channel inhibitors, primary screen, CHO cells, FluxOR thallium flux, B-score. FluxOR fluorescence; hits give low values. B-score at 10 µM. 340,000 compounds, 0.84% hits. AID 602410, 2012;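 active means B-score under library mean minus 4 SD, starting fluorescence ratio at most library mean plus 5 SD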;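 further: more negative B-score means stronger inhibition of thallium flux through KCNK3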
KCNK9 inh conf = KCNK9 potassium channel inhibitors, confirmation, HEK293 cells, thallium flux, duplicate | 4,900 compounds, 43% hits | AID 492992, 2010 | FluxOR thallium flux fluorescence | inhibition, % at 10 µM | shares compounds with KCNK9 block;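 active means thallium signal inhibited by more than 5 SD of the compound-free buffer control wells, on both duplicate plates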;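 further: 0% = assay buffer control wells without compound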
Kir2-1 spec = mouse Kir2.1 channel inhibition, confirmation, selectivity assay for KCNK9 modulator project, cell-based, HEK293, thallium flux; 4,900 compounds, 4% hits; Kir2.1 cells, FluxOR thallium flux fluorescence; shares compounds with KCNK9 block; inhibition, % at 10 µM;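 active means thallium signal drop more than 5 SD beyond the mean of the no-compound control wells, seen in both duplicate plates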;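 further: signal is fluorescence rise after thallium addition divided by baseline fluorescence; plate controls were assay buffer only for no effect and full block by chlorpromazine control for full effect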
Target sequence (P35561 whole entry, looked up): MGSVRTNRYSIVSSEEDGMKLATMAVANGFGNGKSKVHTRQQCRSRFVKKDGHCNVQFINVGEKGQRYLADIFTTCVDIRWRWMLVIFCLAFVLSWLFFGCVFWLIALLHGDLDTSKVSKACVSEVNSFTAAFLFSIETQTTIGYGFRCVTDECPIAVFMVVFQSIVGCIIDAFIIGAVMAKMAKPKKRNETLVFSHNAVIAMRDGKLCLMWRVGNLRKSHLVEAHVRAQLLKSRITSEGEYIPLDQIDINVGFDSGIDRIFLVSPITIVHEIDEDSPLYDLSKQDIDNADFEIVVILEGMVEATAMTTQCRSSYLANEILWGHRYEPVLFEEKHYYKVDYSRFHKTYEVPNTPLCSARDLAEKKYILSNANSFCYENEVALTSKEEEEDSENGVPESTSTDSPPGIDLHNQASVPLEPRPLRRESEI
HEK293 Tl ctr = thallium flux in non-induced HEK293 cells, confirmation, counter-screen for KCNK9 inhibitor project, cell-based, second counter screen, non-induced KCNK9-HEK293; 4,900 compounds, 40% hits; shares compounds with KCNK9 block; inhibition, % at 10 µM; FluxOR thallium flux;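 active means thallium signal drop beyond 5 SD of the untreated control mean, on both duplicate plates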;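 further: plate controls were buffer only IC0 wells for no effect and SID17386958 at its maximal inhibitory level for full effect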
An asterisk follows results filed as active.

For COc1ccccc1/C=C/C1(C(=O)NC2CCCC2)CC(=O)N1c1ccc(C)cc1 (centres undefined) the results were KCNQ1 block inactive, KCNQ1 pot inactive, hERG protect -21, KCNK9 block -9.8*, Cl transport mod 0.49, KCNK3 block inactive, KCNK9 inh conf inactive, Kir2-1 spec inactive and HEK293 Tl ctr 40%*.
For Cc1ccc(-c2cc3ccccc3nc2N2CCOCC2)cc1 the results were KCNQ1 block inactive, KCNQ1 pot inactive, hERG protect -11, KCNK9 block inactive, Cl transport mod 0.5, KCNK3 block inactive, KCNK9 inh conf inactive, Kir2-1 spec inactive and HEK293 Tl ctr inactive.
Cc1oc(-c2cccc(C(F)(F)F)c2)nc1CN1CCN(c2ccccn2)CC1 was read as KCNQ1 block inactive, KCNQ1 pot inactive, hERG protect -18, KCNK9 block inactive, KCNK3 block inactive, KCNK9 inh conf inactive, Kir2-1 spec inactive and HEK293 Tl ctr inactive.
`COc1ccc(CNc2nc3ccccc3n2Cc2ccc(C)cc2)cc1OC` gave KCNQ1 block inactive, KCNQ1 pot inactive, hERG protect -15, KCNK9 block -8.5*, Cl transport mod 0.15, KCNK3 block inactive, KCNK9 inh conf 28%*, Kir2-1 spec inactive and HEK293 Tl ctr inactive.
Screening O=C(COC(=O)c1cc(=O)[nH]c2ccccc12)NCc1ccccc1 returned KCNK3 block inactive.
For O=C(NCCNc1ccc([N+](=O)[O-])cc1C(F)(F)F)c1cccc(F)c1 the results were KCNQ1 block inactive, KCNQ1 pot inactive, hERG protect -5, KCNK9 block inactive, Cl transport mod 0.23, KCNK3 block inactive, KCNK9 inh conf inactive, Kir2-1 spec inactive and HEK293 Tl ctr inactive.
For N#CCCN(Cc1ccccc1)C(=S)NC(=O)c1ccccc1 the results were KCNQ1 block inactive, KCNQ1 pot inactive, hERG protect -2, KCNK9 block inactive and KCNK3 block inactive.
For O=C1CC(O)(C(F)F)Oc2ccc3ccccc3c21 (centres undefined) the results were KCNQ1 block inactive, KCNQ1 pot inactive, hERG protect -5, KCNK9 block inactive, Cl transport mod 2.7 and KCNK3 block inactive.
For O=C(CSc1nccc(-c2cccs2)n1)Nc1ccc(F)c(Cl)c1 the results were KCNQ1 block inactive, KCNQ1 pot inactive, hERG protect -2, KCNK9 block -8.2*, Cl transport mod -0.98, KCNK3 block inactive, KCNK9 inh conf inactive, Kir2-1 spec inactive and HEK293 Tl ctr 37%*.
For CCOC(=O)c1c(NC(=O)c2ccco2)sc2c1CCCC2 the results were KCNQ1 block inactive, KCNQ1 pot inactive, hERG protect -5, KCNK9 block inactive, Cl transport mod 0.27 and KCNK3 block inactive.
`C=CCn1c(SCC2CCCCO2)nc2sc(CC)cc2c1=O` (centres undefined) gave KCNQ1 block inactive, KCNQ1 pot inactive, hERG protect -10, KCNK9 block inactive, Cl transport mod -0.54, KCNK3 block inactive, KCNK9 inh conf inactive, Kir2-1 spec inactive and HEK293 Tl ctr 34%*.
Screening Cc1ccc(NC(=O)c2ccc3c(c2)OCCO3)cc1C returned KCNQ1 block inactive, KCNQ1 pot inactive, hERG protect -8, KCNK9 block inactive and KCNK3 block inactive.
